Laboratory results from ChEMBL document CHEMBL1123240 (J Med Chem, 1986).

Assays:
Rattus norvegicus [1] = species: Rattus norvegicus; assay: Compound was tested for inhibition of Lateral perforant path(LPP) neurotransmission in hippocampus; type: functional
In short: (§1)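 Transverse hippocampal slices, 450 μm, from 30–90-day-old male Holtzman rats. Held at 30 °C, submerged in stirred medium (10 mM glucose, 124 mM NaCl, 3.3 mM KCl, 2.4 mM MgSO4, 2.5 mM CaCl2, 1.2 mM KH2PO4, 26 mM NaHCO3; 95:5 O2/CO2, pH 7.4). Evoked synaptic field potentials recorded extracellularly; CA1 electrodes in stratum radiatum. Drug started at threshold and doubled every 4 min. IC50 from fraction of uninhibited response versus log concentration.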

[2] = Ratio of IC50 of Lateral perforant path(LPP) to IC50 of [3H]- binding; type: tissue-based
In short: (§2)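 Ratio of IC50 values. For line 8, LPP IC50 from slice recording over [3H]APB binding IC50. Each IC50 is a weighted mean of IC50s calculated for each experimental point, or for steep agonist-like curves is read directly from the log concentration–response curve.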

Rattus norvegicus [3] = species: Rattus norvegicus; assay: Compound was evaluated for its ability to displace [3H]APB from rat brain synaptic plasma membrane preparations
Rattus norvegicus [4] = species: Rattus norvegicus; assay: Compound was tested for inhibition of hippocampal excitatory neurotransmission in schaffer collateral -CA1 pyramidal cells; type: functional; in short: as §1
Rattus norvegicus [5] = species: Rattus norvegicus; assay: Compound was tested for inhibition of Medial perforant path(MPP) neurotransmission in hippocampus; type: functional
[6] = Ratio of IC50 of Medial perforant path(MPP) to IC50 of Lateral perforant path(LPP); type: functional; in short: as §2
Rattus norvegicus [7] = species: Rattus norvegicus; assay: Compound was tested for inhibition of Medial perforant path(MPP) neurotransmission in hippocampus.; type: functional
Rattus norvegicus [8] = species: Rattus norvegicus; assay: Hill coefficient value of compound was evaluated for [3H]-APB binding to rat brain synaptic plasma
In short: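 Rat forebrain synaptic plasma membranes (Holtzman rats, 30–90 days; sucrose gradient, 1.0–1.3 M interface; 3–5 mg protein/mL stock). Membranes ≤200 μg/mL preincubated 5 min at 33 °C, then 1 h at 33 °C. Final: 50 mM HEPES pH 7.4, 10 mM CaCl2, 100 nM DL-[3H]APB, displacer up to 1 mM. Separation by centrifugation, scintillation counting. Nonspecific binding with 1 mM unlabeled ligand. Triplicates on ≥3 membrane preparations.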

Rattus norvegicus [9] = species: Rattus norvegicus; assay: Compound was tested for inhibition of hippocampal excitatory neurotransmission in schaffer collateral -CA1 pyramidal cells.; type: functional; in short: as §1

SMILES	IC50 (Rattus norvegicus [1])	Ratio [2]	IC50 (Rattus norvegicus [3])	IC50 (Rattus norvegicus [4])	IC50 (Rattus norvegicus [5])	Ratio [6]	IC50 (Rattus norvegicus [7])	nH (Rattus norvegicus [8])	IC50 (Rattus norvegicus [9])
N[C@@]1(C(=O)O)CCC[C@H](P(=O)(O)O)C1	3100 µM	3.7	840 µM	8100 µM	7300 µM	2.4			
N[C@@]1(C(=O)O)CCC[C@@H](P(=O)(O)O)C1	5800 µM	7.7	750 µM	9600 µM	10000 µM	1.7			
N[C@@H](CCP(=O)(O)O)C(=O)O	2.5 µM		1.5 µM			18	45 µM	0.8	2500 µM
N[C@@]1(C(=O)O)CC[C@@H](P(=O)(O)O)C1	130 µM		80 µM	> 10000 µM	1850 µM			1	
N[C@@]1(C(=O)O)CC[C@H](P(=O)(O)O)C1	960 µM		4.7 µM	3800 µM	2400 µM	2.5		1	
